Assay [1] has as its target T1, Short transient receptor potential channel 6 (Mus musculus) (UniProt Q61143).
T1 sequence (whole entry): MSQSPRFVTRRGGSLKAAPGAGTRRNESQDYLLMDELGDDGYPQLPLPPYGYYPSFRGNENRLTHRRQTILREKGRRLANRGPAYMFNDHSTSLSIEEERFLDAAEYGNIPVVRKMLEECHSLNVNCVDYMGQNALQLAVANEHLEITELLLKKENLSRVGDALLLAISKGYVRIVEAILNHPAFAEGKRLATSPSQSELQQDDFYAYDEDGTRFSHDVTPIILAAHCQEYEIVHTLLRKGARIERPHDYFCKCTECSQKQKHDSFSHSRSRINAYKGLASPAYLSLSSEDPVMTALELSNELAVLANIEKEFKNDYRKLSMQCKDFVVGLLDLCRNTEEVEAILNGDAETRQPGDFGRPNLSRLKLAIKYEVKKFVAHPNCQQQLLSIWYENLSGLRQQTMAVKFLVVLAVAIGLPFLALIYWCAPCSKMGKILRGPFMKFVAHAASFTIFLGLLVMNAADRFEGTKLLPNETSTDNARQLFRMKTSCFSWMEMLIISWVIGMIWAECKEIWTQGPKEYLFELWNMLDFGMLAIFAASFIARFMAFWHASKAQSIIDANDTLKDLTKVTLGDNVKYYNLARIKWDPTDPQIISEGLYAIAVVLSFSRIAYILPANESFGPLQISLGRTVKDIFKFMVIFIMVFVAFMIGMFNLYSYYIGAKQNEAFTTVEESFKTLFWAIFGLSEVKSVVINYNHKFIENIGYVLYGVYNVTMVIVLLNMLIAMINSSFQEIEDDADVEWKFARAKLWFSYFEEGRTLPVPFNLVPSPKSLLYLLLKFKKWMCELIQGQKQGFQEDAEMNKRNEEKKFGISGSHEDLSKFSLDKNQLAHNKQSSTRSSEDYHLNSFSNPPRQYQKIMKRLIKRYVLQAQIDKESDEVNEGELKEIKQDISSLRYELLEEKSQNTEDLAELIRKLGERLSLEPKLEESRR
In words: Antagonist activity at mouse TRPC6 expressed in HEK293 cells co-expressing Gq11-PLCbeta fused M5 receptor assessed as channel desensitization at 20 to 100 uM at +80 mV in presence of 0.1 mM Ca2+ by whole cell patch-clamp method. It counts as cell-based. Summed up:
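Whole-cell clamp of TRPC6/M5 or TRPC7 HEK293 cells with 0.1 mM Ca2+ bath and 400 nM free Ca2+ pipette. Ramps +100 to −100 mV every 1 s. Increasing concentrations given consecutively by perfusion (TRPC6 highest 20–100 μM; TRPC7 up to 30 μM). Currents at positive and negative potentials followed for desensitization.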
(In general: The patch-clamp technique gives a direct electrical read-out from membranes.)

In assay [2] the target is Transient receptor potential cation channel subfamily V member 1 (Homo sapiens) (UniProt Q8NER1). In words: Agonist activity at human TRPV1 expressed in HEK293 cells assessed as increase in intracellular calcium level at 33 uM measured for 2.5 mins by Fluo-8-AM dye based fluorescence assay. The format is cell-based.
Chain of Transient receptor potential cation channel subfamily V member 1 (Homo sapiens) (Q8NER1 whole entry): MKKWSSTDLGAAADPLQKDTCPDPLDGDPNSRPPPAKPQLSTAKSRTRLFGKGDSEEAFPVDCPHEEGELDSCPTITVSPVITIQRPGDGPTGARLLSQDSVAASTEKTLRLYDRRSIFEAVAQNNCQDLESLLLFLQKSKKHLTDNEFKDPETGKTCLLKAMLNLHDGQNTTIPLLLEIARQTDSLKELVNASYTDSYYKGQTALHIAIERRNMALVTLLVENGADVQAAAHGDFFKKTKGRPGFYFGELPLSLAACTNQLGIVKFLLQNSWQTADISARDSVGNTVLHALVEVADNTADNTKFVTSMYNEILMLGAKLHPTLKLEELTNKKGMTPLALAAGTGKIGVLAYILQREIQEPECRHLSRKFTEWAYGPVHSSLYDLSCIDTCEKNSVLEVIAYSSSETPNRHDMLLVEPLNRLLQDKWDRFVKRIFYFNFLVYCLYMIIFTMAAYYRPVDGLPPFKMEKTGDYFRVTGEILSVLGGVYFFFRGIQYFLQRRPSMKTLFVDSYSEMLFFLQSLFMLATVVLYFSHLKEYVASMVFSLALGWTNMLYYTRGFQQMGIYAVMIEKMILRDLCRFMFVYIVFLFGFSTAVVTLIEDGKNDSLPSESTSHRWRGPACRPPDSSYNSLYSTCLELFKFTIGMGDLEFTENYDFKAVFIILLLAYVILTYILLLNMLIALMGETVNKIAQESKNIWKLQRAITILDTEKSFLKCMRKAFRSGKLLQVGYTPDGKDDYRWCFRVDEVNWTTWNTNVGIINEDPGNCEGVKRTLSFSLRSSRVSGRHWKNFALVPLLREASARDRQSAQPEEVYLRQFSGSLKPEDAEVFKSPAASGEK
In assay [3] the target is T2, Short transient receptor potential channel 4 (Mus musculus, UniProt Q9QUQ5).
T2 sequence (Q9QUQ5 whole entry): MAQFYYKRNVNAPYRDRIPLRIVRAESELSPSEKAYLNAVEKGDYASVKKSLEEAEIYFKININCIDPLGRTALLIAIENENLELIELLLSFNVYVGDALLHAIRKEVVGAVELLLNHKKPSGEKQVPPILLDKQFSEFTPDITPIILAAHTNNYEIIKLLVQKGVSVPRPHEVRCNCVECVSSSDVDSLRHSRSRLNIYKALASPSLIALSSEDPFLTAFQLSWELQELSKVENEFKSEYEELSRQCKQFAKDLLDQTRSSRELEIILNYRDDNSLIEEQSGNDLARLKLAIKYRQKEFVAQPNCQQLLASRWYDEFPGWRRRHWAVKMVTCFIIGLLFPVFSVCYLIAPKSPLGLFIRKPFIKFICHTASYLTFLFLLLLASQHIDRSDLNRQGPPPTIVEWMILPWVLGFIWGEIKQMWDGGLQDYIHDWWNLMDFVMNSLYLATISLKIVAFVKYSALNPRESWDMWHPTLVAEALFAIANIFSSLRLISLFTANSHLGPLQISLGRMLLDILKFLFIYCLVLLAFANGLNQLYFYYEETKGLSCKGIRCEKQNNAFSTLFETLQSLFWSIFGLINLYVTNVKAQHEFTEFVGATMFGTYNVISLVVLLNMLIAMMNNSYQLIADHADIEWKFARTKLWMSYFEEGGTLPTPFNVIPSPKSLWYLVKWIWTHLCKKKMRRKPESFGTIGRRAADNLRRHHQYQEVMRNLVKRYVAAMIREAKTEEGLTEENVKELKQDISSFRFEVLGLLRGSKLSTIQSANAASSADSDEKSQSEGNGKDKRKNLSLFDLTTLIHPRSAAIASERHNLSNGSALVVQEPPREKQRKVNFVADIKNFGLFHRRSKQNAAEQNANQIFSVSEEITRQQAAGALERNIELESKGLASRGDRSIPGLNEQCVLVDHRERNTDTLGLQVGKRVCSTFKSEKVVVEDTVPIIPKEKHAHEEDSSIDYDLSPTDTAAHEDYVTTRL
In words: Antagonist activity at mouse TRPC4beta expressed in HEK293 cells co-expressing MOR decrease in DAMGO-evoked intracellular calcium level by Fluo-8-AM dye-based fluorescence assay. The format is cell-based. The procedure, abridged: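 MOR/TRPC4β HEK293 cells loaded with Ca2+ dye. Compound given before 1 μM DAMGO. IC50 estimated from one experiment in triplicate.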
(In general: Calcium assays in cells follow changes in intracellular calcium, usually with a dye or a luminescent sensor.)

Assay [4] concerns the target Transient receptor potential cation channel subfamily M member 8 (Mus musculus) (UniProt Q8R4D5). In words: Inhibition of mouse TRPM8 expressed in HEK293 cells assessed as decrease in menthol-evoked increase in intracellular calcium level at 22 uM preincubated for 2 mins followed by menthol addition measured for 2.5 mins by Fluo8-AM dye-based fluorescence assay relative to control.

Assay [5] addresses T3, Short transient receptor potential channel 6 (Mus musculus, UniProt Q61143).
T3 sequence (Q61143 whole entry): T1 sequence (whole entry)
In words: Agonist activity at mouse TRPC6 expressed in HEK293 cells co-expressing Gq11-PLCbeta fused M5 receptor assessed as peak current changes at +80 mV by whole cell patch-clamp method. It counts as cell-based. Summed up: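 Whole-cell patch clamp of TRPC6/M5 HEK293 cells. Pipette solution: 110 CsCl, 10 BAPTA, 4.77 CaCl2 (400 nM free Ca2+), pH 7.2. Bath at 0.1 mM Ca2+, pH 7.4. Ramps from +100 to −100 mV (100 ms) every 1 s from a 0 mV holding potential. Concentrations of 0.1–100 μM applied consecutively by perfusion. EC50 from currents at +80 mV.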

In assay [6] the target is T4, Short transient receptor potential channel 4 (Mus musculus) (UniProt Q9QUQ5).
T4 sequence (whole entry): T2 sequence (Q9QUQ5 whole entry)
In words: Agonist activity at mouse TRPC4beta expressed in HEK293 cells co-expressing MOR assessed as increase in intracellular calcium level at 33 uM measured for 2.5 mins by Fluo-8-AM dye-based fluorescence assay. The format is cell-based.

For orientation: inhibition means the share of the control response that was lost under treatment. Broadly, the EC50 is the concentration needed to bring the measured effect to its halfway point.

Activity calls are given as the source filed them. No cut-off for these calls is given here.

Chain of Transient receptor potential cation channel subfamily M member 8 (Mus musculus) (Q8R4D5 whole entry): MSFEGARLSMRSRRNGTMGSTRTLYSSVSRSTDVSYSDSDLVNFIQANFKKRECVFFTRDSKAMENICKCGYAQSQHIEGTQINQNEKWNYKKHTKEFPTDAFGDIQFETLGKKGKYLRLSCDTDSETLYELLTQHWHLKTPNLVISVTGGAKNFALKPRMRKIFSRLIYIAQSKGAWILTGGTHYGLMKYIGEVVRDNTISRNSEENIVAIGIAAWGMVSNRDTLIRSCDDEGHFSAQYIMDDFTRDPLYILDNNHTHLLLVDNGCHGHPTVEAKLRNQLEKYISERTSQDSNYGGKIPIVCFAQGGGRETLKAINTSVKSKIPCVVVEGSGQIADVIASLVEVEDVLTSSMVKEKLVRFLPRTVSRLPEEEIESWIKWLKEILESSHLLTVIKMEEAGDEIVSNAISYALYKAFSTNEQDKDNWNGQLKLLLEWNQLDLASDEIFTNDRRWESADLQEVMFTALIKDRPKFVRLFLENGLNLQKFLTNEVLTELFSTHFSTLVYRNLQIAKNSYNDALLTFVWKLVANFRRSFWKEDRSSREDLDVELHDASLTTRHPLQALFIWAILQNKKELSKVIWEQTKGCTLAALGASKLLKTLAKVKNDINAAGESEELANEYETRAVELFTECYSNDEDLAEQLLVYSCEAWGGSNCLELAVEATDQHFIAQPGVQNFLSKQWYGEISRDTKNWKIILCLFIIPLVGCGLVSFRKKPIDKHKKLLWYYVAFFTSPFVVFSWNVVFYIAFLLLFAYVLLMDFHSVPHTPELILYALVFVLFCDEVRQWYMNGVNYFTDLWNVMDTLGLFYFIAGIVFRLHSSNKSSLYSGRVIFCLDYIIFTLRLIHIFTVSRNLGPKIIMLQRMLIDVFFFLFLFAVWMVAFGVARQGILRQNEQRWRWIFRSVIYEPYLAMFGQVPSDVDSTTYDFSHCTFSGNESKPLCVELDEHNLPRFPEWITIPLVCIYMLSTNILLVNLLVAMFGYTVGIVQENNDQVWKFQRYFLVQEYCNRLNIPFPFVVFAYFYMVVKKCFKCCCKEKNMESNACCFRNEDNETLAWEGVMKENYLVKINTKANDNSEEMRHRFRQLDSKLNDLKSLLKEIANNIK

Take `CCOC(=O)N1CCC(c2cc(O)n3nc(C)c(-c4ccc(F)cc4)c3n2)CC1`: the outcome in assay [1], in assay [2] and in assay [6] was inactive. In addition, in assay [3], the IC50 result is reported as “Not Active”. For the same compound, the inhibition in assay [4] amounted to 22%. The concentration giving a half-maximal response (EC50) in assay [5] lay in the range of 2500 to 6280 nM.

For the compound `CCOC(=O)N1CCC(c2cc(O)n3nc(C)c(-c4ccc(C(F)(F)F)cc4)c3n2)CC1`, the outcome in assay [1], in assay [2] and in assay [6] was inactive. Moreover, the IC50 result in assay [3] is “Not Active”. Also, the inhibition in assay [4] stood at 17%. Further, the EC50 in assay [5] is 890 nM.

As for `Cc1nn2c(O)cc(C3CCN(C(=O)OCc4ccccc4)CC3)nc2c1-c1ccc(F)cc1`, the result in assay [1], in assay [2] and in assay [6] was inactive. In assay [3], the IC50 result is “Not Active”. In addition, in assay [4], the inhibition stood at 35%. Further, the EC50 in assay [5] was 3240 nM.

For `Cc1nn2c(O)cc(C3CCN(C(=O)OCc4ccccc4)CC3)nc2c1-c1ccc(Cl)cc1`, the outcome in assay [1], in assay [2] and in assay [6] was inactive. For the same compound, the IC50 result in assay [3] is reported as “Not Active”. Besides, the EC50 in assay [5] was 2050 nM.

These data come from ChEMBL document CHEMBL4014306, “Pyrazolopyrimidines as Potent Stimulators for Transient Receptor Potential Canonical 3/6/7 Channels” (J Med Chem, 2017).
